# Measured values from different studies.
# Lines come from different studies, so protocols differ. pIC50: −log10 of the molar value.
# Cell line: MCF7
# Read-out: cell growth or viability
SMILES,test,conditions,quantity,value
COc1ccnc(-c2cc(OC)ccn2)c1,MTT,48 h,pIC50,< 4.30
c1ccc2cc(-c3nnc(NC4CCCCC4)[nH]3)ccc2c1,,48 h,pIC50,5.76
Cc1ccc2nc(-c3cc(Br)ccc3O)[nH]c2c1,MTT,48 h,pIC50,5.36
CCn1c(=N)c(C(=O)NCCOC)cc2c(=O)n3ccccc3nc21,MTT,72 h,pIC50,< 4.00
CCN(CC)CCCn1cccc1/C=N/NC(=O)Nc1cc2c(Nc3ccc(F)c(Cl)c3)ncnc2cc1OC,MTT,72 h,pIC50,5.61
Oc1ccc(Br)cc1-c1nc2ccccc2[nH]1,MTT,48 h,pIC50,5.29
O=C(NC(=S)NCCCNC(=S)NC(=O)c1ccc2ccccc2c1)c1ccc2ccccc2c1,,48 h,pIC50,5.95
CC(=O)OC[C@H]1O[C@@H]([S-])[C@H](OC(C)=O)[C@@H](OC(C)=O)[C@@H]1OC(C)=O.CCP(CC)CC.[Au+],resazurin,,pIC50,5.28
CSc1nc(/N=C/c2cc(C)ccc2O)n(-c2ccc(C(=O)O)cc2)n1,MTT,,pIC50,4.62
c1cc2c(cc1CNCC1CCNCC1)OCO2,MTT,72 h,pIC50,< 4.00
COc1ccc(C(=O)O[C@@H]2CN3Cc4c(cc5c(c4OC)OCO5)[C@@]24C=C[C@H](OC)C[C@@H]34)cc1,WST-1,,pIC50,< 5.00
Cc1cc(C)n(-c2nc(Nc3ccc(Cl)cc3)nc(-n3nc(C)cc3C)n2)n1,MTT,72 h,pIC50,5.64
COc1ccc(-c2nn(-c3ccc(S(C)(=O)=O)cc3)cc2/C=N/N=c2\[nH]c(-c3ccc(Br)cc3)cs2)cc1,MTT,48 h,pIC50,5.50
Oc1ncnc2cc(Nc3nc(-c4ccc(Cl)cc4)cs3)ccc12,MTT,,pIC50,5.38
CSc1nc(/N=C/c2ccc(O)cc2)n(-c2ccc(C(=O)O)cc2)n1,MTT,,pIC50,4.46
Oc1ncnc2cc(Nc3nc(-c4ccccc4)cs3)ccc12,MTT,,pIC50,5.21
O=c1c(O)c(-c2ccc(O)c(O)c2)oc2cc(O)cc(O)c12,WST-1,48 h,pIC50,4.93
Oc1ccccc1-c1ccc2ncnc(Nc3cccc(C(F)(F)F)c3)c2c1,MTT,24 h,pIC50,5.15
CC1(C)CC[C@]2(C(=O)O)CC[C@]3(C)C(=CC[C@@H]4[C@@]5(C)CC[C@H](O)C(C)(C)[C@@H]5CC[C@]43C)[C@@H]2C1,MTT,48 h,pIC50,< 4.00
C=C1C(=O)[C@]2(OC)C(=O)O[C@@]34C[C@H](C)C(C(=O)O)=C[C@@H]3CCC[C@@H](C)C[C@@H](C)[C@H]1O[C@H]24,ATP luminescence,,pIC50,4.68
COc1ccc(O)c(/C=N/c2nc(SC)nn2-c2ccc(C(=O)O)cc2)c1,MTT,,pIC50,4.56
CN(C)CCCn1cccc1/C=N/NC(=O)Nc1cc2c(Nc3ccc(F)c(Cl)c3)ncnc2cc1O[C@H]1CCOC1,MTT,72 h,pIC50,5.21
Cc1ccc2nc(-c3ccc([N+](=O)[O-])cc3)n(Cc3ccccc3)c2c1,MTT,,pIC50,5.10
c1ccc(-c2ccccn2)nc1,MTT,48 h,pIC50,< 4.30
CC(=O)O[C@H]1C(=O)[C@@]2(C)[C@H]([C@H](OC(=O)c3ccccc3)[C@]3(O)C[C@H](OC(=O)[C@H](O)[C@@H](NC(=O)c4ccccc4)c4ccccc4)C(C)=C1C3(C)C)[C@]1(OC(C)=O)CO[C@@H]1C[C@@H]2O,,,IC50,1 µg/mL
O=C(CCl)Nc1ccc2c(Nc3cccc(C(F)(F)F)c3)ncnc2c1,MTT,24 h,pIC50,5.11
CSc1ccc(-c2nc3ccccc3[nH]2)cc1,MTT,48 h,pIC50,4.48
CN1CCN(CCCn2cccc2/C=N/NC(=O)Nc2cc3c(Nc4ccc(F)c(Cl)c4)ncnc3cc2O[C@H]2CCOC2)CC1,MTT,72 h,pIC50,5.67
O=S(=O)(NN=Cc1cn(CCN2CCOCC2)c2ccccc12)c1ccc(Cl)cc1,MTT,48 h,pIC50,4.88
O=Cc1ccc(CO)o1,WST-1,48 h,pIC50,4.34
O=C(N/N=C/CN1CCCCC1)Nc1cc2c(Nc3ccc(F)c(Cl)c3)ncnc2cc1O[C@H]1CCOC1,MTT,72 h,pIC50,5.82
O=C(NC(=S)NCCNC(=S)NC(=O)c1ccc2ccccc2c1)c1ccc2ccccc2c1,,48 h,pIC50,5.92
O=C1Nc2c(C(F)(F)F)cccc2[C@@]1(c1ccc(O)cc1)c1ccc(OC(F)(F)F)cc1,resazurin,72 h,pIC50,7.85
O=S(=O)(NN=Cc1cn(CCN2CCOCC2)c2ccccc12)c1ccc(-c2ccccc2)cc1,MTT,48 h,pIC50,4.76
Cc1nc(Nc2ncc(C(=O)Nc3c(C)cccc3Cl)s2)cc(N2CCN(CCO)CC2)n1,MTT,48 h,pIC50,5.10
Cc1ccc2nc(-c3c4ccccc4cc4ccccc34)[nH]c2c1,MTT,48 h,pIC50,4.41
COc1cc2ncnc(Nc3ccc(F)c(Cl)c3)c2cc1NC(=O)N/N=C/CN1CCN(C)CC1,MTT,72 h,pIC50,5.06
O=C(/N=C1\SCC(=O)N1C1CCCCC1)c1ccc2ccccc2c1,,48 h,pIC50,5.10
C[C@H]1O[C@@H](n2cc(F)c(=O)[nH]c2=O)[C@H](O)[C@@H]1O,CCK-8,48 h,pIC50,< 4.30
O=c1ccn(Cc2cn(-c3c4ccccc4nc4ccccc34)nn2)c(=O)[nH]1,MTT,,pIC50,4.96
C=CCn1c(-c2ccc(Cl)cc2)nc2ccc(C)cc21,MTT,,pIC50,4.65
COc1cc2ncnc(Nc3ccc(F)c(Cl)c3)c2cc1NC(=O)N/N=C/c1cccn1CCN1CCCCC1,MTT,72 h,pIC50,5.66
COc1cc2c(Nc3ccc(NC(=O)c4ccccc4)cc3)ncnc2cc1OCCCN1CCOCC1,MTS,72 h,pIC50,6.10
Clc1ccccc1-c1nc2ccccc2[nH]1,MTT,48 h,pIC50,4.16
COc1cc2ncnc(Nc3ccc(F)c(Cl)c3)c2cc1NC(=O)N/N=C/c1cccn1CCN1CCCC1,MTT,72 h,pIC50,5.61
CC(=O)O[C@H]1C(=O)[C@@]2(C)[C@H]([C@H](OC(=O)c3ccccc3)[C@]3(O)C[C@H](OC(=O)[C@H](O)[C@@H](NC(=O)c4ccccc4)c4ccccc4)C(C)=C1C3(C)C)[C@]1(OC(C)=O)CO[C@@H]1C[C@@H]2O,MTT,48 h,pIC50,5.63
CS(=O)(=O)c1ccc(-n2cc(/C=N/N=c3\[nH]c(-c4ccc([N+](=O)[O-])cc4)cs3)c(-c3ccc([N+](=O)[O-])cc3)n2)cc1,MTT,48 h,pIC50,5.00
Cc1occc(=O)c1[O-].[Cl-].[W+4].c1cc[cH-]c1.c1cc[cH-]c1,MTT,,pIC50,3.48
